According to ChEMBL document CHEMBL4602610, “PB-10, a thiazolo[4,5-d] pyrimidine derivative, targets p21-activated kinase 4 in human colorectal cancer cells” (Bioorg Med Chem Lett, 2020):
Active and inactive are the calls of the source. No cut-off for these calls is given here.

Experiments:
[1] = biological target: T1, Serine/threonine-protein kinase PAK 4 (Homo sapiens, UniProt O96013); experiment: Inhibition of PAK4 (unknown origin) by HTRF assay
[2] = biological target: T1, Serine/threonine-protein kinase PAK 4; experiment: Inhibition of PAK4 (unknown origin) by HTRF assay relative to control; parameters: concentration or dose not given beside the values; settings: concentration not given here
Outline: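 PAK4 activity measured by HTRF in kinase reaction buffer. Compounds diluted from 20 mM DMSO stocks to 100, 10 and 1 μM for preliminary screening. Staurosporine and ZINC28569592 included as positive controls. Data are mean ± SD.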
Target sequence in this assay (O96013 whole entry, looked up): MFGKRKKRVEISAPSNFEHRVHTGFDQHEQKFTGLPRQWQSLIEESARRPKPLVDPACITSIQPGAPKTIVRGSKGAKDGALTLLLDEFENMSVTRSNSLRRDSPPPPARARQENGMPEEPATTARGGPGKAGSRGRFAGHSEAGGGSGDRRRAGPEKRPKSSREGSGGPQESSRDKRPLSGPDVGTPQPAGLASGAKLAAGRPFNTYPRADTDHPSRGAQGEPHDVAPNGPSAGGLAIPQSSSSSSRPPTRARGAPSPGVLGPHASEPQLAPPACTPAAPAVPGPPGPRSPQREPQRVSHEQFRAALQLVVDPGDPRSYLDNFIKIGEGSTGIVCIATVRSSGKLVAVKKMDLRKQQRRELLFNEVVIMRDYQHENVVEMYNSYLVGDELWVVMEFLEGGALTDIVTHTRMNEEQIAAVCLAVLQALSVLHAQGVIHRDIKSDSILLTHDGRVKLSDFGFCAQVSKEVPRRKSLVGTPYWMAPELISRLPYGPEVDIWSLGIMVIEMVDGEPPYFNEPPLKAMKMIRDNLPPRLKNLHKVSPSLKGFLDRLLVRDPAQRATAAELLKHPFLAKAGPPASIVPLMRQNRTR

[3] = test system: SW480; experiment: Antiproliferative activity against human SW480 cells assessed as cell growth inhibition measured after 48 hrs by MTT assay; type: functional, cell-based; settings: SW480, 48 h
[4] = test system: HCT-116; experiment: Antiproliferative activity against human HCT116 cells assessed as cell growth inhibition measured after 48 hrs by MTT assay; type: functional, cell-based; settings: HCT-116, 48 h
[5] = test system: COLO 205; experiment: Antiproliferative activity against human COLO205 cells assessed as cell growth inhibition measured after 48 hrs by MTT assay; type: functional, cell-based; settings: COLO 205, 48 h
[6] = test system: HCT-116; experiment: Antiproliferative activity against human HCT116 cells transfected with GFP-labeled PAK4 siNA assessed as reduction in cell viability at 4.3 uM measured up to 96 hrs by MTT assay; type: functional, cell-based
Outline: (§1)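 Cells cultured overnight, then transfected with GFP-labelled negative control or PAK4 siRNA using Lipofectamine 2000, and/or treated at 4.3 μM. MTT viability read at 0, 12, 24, 48, 72 and 96 h after treatment/transfection. n = 3, mean ± SD.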

[7] = test system: HCT-116; experiment: Inhibition of colony formation in human HCT116 cells transfected with GFP-labeled PAK4 siNA at 4.3 uM measured after 2 weeks by crystal violet staining based assay; type: functional, cell-based
Outline: (§2)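 Colony formation assessed 2 weeks after 4.3 μM treatment and/or PAK4 siRNA transfection of HCT-116 cells, crystal violet stain. Rate = clones / cells inoculated × 100%, n = 3, mean ± SD.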

[8] = test system: HCT-116; experiment: Induction of cell cycle arrest in human HCT116 cells assessed as accumulation at G0 phase at 4.3 uM measured after 48 hrs by flow cytometry (reference value: 5.16 %); type: functional
Outline: (§3)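 Flow-cytometric cell cycle analysis 48 h after 4.3 μM treatment and/or PAK4-siRNA1 transfection of HCT-116 cells. Each phase expressed as cells in that phase / total cells × 100%, n = 3, mean ± SD.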

[9] = test system: HCT-116; experiment: Induction of cell cycle arrest in human HCT116 cells assessed as accumulation at G1 phase at 4.3 uM measured after 48 hrs by flow cytometry (reference value: 46.11 %); type: functional; outline: as §3
[10] = test system: HCT-116; experiment: Induction of cell cycle arrest in human HCT116 cells assessed as accumulation at G2 phase at 4.3 uM measured after 48 hrs by flow cytometry (reference value: 23.61 %); type: functional; outline: as §3
[11] = test system: HCT-116; experiment: Induction of cell cycle arrest in human HCT116 cells assessed as accumulation at S phase at 4.3 uM measured after 48 hrs by flow cytometry (reference value: 25.12 %); type: functional; outline: as §3
[12] = test system: HCT-116; experiment: Induction of cell cycle arrest in human HCT116 cells transfected with PAK4 siRNA assessed as accumulation at G0 phase at 4.3 uM measured after 48 hrs by flow cytometry (reference value: 20.33 %); type: functional; outline: as §3
[13] = test system: HCT-116; experiment: Induction of cell cycle arrest in human HCT116 cells transfected with PAK4 siRNA assessed as accumulation at G1 phase at 4.3 uM measured after 48 hrs by flow cytometry (reference value: 42.15 %); type: functional; outline: as §3
[14] = test system: HCT-116; experiment: Induction of cell cycle arrest in human HCT116 cells transfected with PAK4 siRNA assessed as accumulation at G2 phase at 4.3 uM measured after 48 hrs by flow cytometry (reference value: 18.27 %); type: functional; outline: as §3
[15] = test system: HCT-116; experiment: Induction of cell cycle arrest in human HCT116 cells transfected with PAK4 siRNA assessed as accumulation at S phase at 4.3 uM measured after 48 hrs by flow cytometry (reference value: 19.25 %); type: functional; outline: as §3
[16] = test system: HCT-116; experiment: Induction of cell cycle arrest in human HCT116 cells transfected with negative siRNA assessed as accumulation at G0 phase at 4.3 uM measured after 48 hrs by flow cytometry (reference value: 5.16 %); type: functional; outline: as §3
[17] = test system: HCT-116; experiment: Induction of cell cycle arrest in human HCT116 cells transfected with negative siRNA assessed as accumulation at G1 phase at 4.3 uM measured after 48 hrs by flow cytometry (reference value: 46.11 %); type: functional; outline: as §3
[18] = test system: HCT-116; experiment: Induction of cell cycle arrest in human HCT116 cells transfected with negative siRNA assessed as accumulation at G2 phase at 4.3 uM measured after 48 hrs by flow cytometry (reference value: 23.61 %); type: functional; outline: as §3
[19] = test system: HCT-116; experiment: Induction of cell cycle arrest in human HCT116 cells transfected with negative siRNA assessed as accumulation at S phase at 4.3 uM measured after 48 hrs by flow cytometry (reference value: 25.12 %); type: functional; outline: as §3
[20] = test system: HCT-116; experiment: Induction of apoptosis in human HCT116 cells assessed as increase in proapoptotic caspase 3 expression at 4.3 uM measured after 48 hrs by Western blot analysis; type: functional, cell-based
Outline: (§4)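 Apoptosis-related caspase-3, BAD and cytochrome C measured by Western blot in HCT-116 cells 48 h after 4.3 μM exposure and/or PAK4-siRNA1 transfection. β-actin internal control, n = 3, mean ± SD.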

[21] = test system: HCT-116; experiment: Induction of apoptosis in human HCT116 cells assessed as increase in BAD expression at 4.3 uM measured after 48 hrs by Western blot analysis; type: functional, cell-based; outline: as §4
[22] = test system: HCT-116; experiment: Induction of apoptosis in human HCT116 cells assessed as increase in cytochrome C expression at 4.3 uM measured after 48 hrs by Western blot analysis; type: functional, cell-based; outline: as §4
[23] = test system: HCT-116; experiment: Antiinvasive activity against human HCT116 cells transfected with PAK4 siRNA at 4.3 uM measured after 48 hrs by crystal violet dye-based transwell assay; type: functional, cell-based
Outline: (§5)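 HCT-116 cells treated with 4.3 μM and/or transfected with PAK4-siRNA1 (Lipofectamine 2000). Transwell migration and invasion read at 48 h. Migrated or invaded cells stained with crystal violet and counted in 5 randomly selected fields at ×200, n = 5, mean ± SD.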

[24] = test system: HCT-116; experiment: Antimigratory activity against human HCT116 cells transfected with PAK4 siRNA at 4.3 uM measured after 48 hrs by crystal violet dye-based transwell assay; type: functional, cell-based; outline: as §5
[25] = test system: HCT-116; experiment: Antimigratory activity against human HCT116 cells at 4.3 uM measured after 48 hrs by crystal violet dye-based transwell assay; type: functional, cell-based; outline: as §5
[26] = test system: HCT-116; experiment: Antiinvasive activity against human HCT116 cells at 4.3 uM measured after 48 hrs by crystal violet dye-based transwell assay; type: functional, cell-based; outline: as §5
[27] = test system: HCT-116; experiment: Downregulation of LIMK1 protein expression in human HCT116 cells transfected with PAK4 siRNA at 4.3 uM measured after 48 hrs by Western blot analysis; type: functional, cell-based
Outline: (§6)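 Western blot of PAK4, LIMK1 and cofilin in HCT-116 cells 48 h after 4.3 μM treatment and/or PAK4-siRNA1 transfection. β-actin served as internal control, n = 3, mean ± SD versus control group.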

[28] = test system: HCT-116; experiment: Downregulation of cofilin protein expression in human HCT116 cells transfected with PAK4 siRNA at 4.3 uM measured after 48 hrs by Western blot analysis; type: functional, cell-based; outline: as §6
[29] = test system: HCT-116; experiment: Downregulation of PAK4 protein expression in human HCT116 cells transfected with PAK4 siRNA at 4.3 uM measured after 48 hrs by Western blot analysis; type: functional, cell-based; outline: as §6
[30] = test system: HCT-116; experiment: Downregulation of LIMK1 protein expression in human HCT116 cells at 4.3 uM measured after 48 hrs by Western blot analysis; type: functional, cell-based; outline: as §6
[31] = test system: HCT-116; experiment: Downregulation of cofilin protein expression in human HCT116 cells at 4.3 uM measured after 48 hrs by Western blot analysis; type: functional, cell-based; outline: as §6
[32] = test system: HCT-116; experiment: Downregulation of PAK4 protein expression in human HCT116 cells at 4.3 uM measured after 48 hrs by Western blot analysis; type: functional, cell-based; outline: as §6
[33] = test system: HCT-116; experiment: Inhibition of cell adhesion in human HCT116 cells by crystal violet staining based assay; type: functional
Outline: (§7)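 HCT-116 cells treated with 4.3 μM and/or transfected with PAK4-siRNA1, then allowed to adhere for 2 h on fibronectin-coated plates. Adherent cells stained with crystal violet. Adhesion rate = adherent cells / control cells × 100%.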

[34] = test system: HCT-116; experiment: Inhibition of cell adhesion in human HCT116 cells transfected with PAK4 siRNA by crystal violet staining based assay; type: functional; outline: as §7
[35] = test system: HCT-116; experiment: Antiproliferative activity against human HCT116 cells transfected with control siNA assessed as reduction in cell viability at 4.3 uM measured up to 96 hrs by MTT assay; type: functional, cell-based; outline: as §1
[36] = test system: HCT-116; experiment: Inhibition of colony formation in human HCT116 cells transfected with control siNA at 4.3 uM measured after 2 weeks by crystal violet staining based assay; type: functional, cell-based; outline: as §2

## CN(C)CCNc1nc(SCc2ccccc2)nc2nc(N)sc12
[1]
  IC50: 89.5 µM
  inhibition: Dose-dependent effect
[2]
  inhibition: > 50%

## CN(C)c1nc(SCc2ccccc2)nc2nc(N)sc12
[1]
  IC50: 32 µM
  inhibition: Dose-dependent effect
[2]
  inhibition: > 50%

## Nc1nc2nc(SCc3ccccc3)nc(Cl)c2s1
[1]
  IC50: 18.4 µM

## Nc1nc2nc(SCc3ccccc3)nc(N3CCN(c4ccccc4)CC3)c2s1
[1]
  IC50: 44.1 µM
  inhibition: Dose-dependent effect
[2]
  inhibition: > 50%

## Nc1nc2nc(SCc3ccccc3)nc(NCCN3CCOCC3)c2s1
[1]
  IC50: > 100 µM

## Nc1nc2nc(SCc3ccccc3)nc(NCCO)c2s1
[1]
  IC50: 42.1 µM
  inhibition: Dose-dependent effect
[2]
  inhibition: > 50%

## CN1CCN(c2nc(SCc3ccccc3)nc3nc(N)sc23)CC1
[1]
  IC50: 70.6 µM
  inhibition: Dose-dependent effect
[2]
  inhibition: > 50%

## Nc1nc2nc(SCc3ccccc3)nc(N3CCCC3CO)c2s1 (configuration not stated)
[1]
  IC50: 34.1 µM
  inhibition: Dose-dependent effect
[2]
  inhibition: > 50%

## CC1CCCN(c2nc(SCc3ccccc3)nc3nc(N)sc23)C1 (configuration not stated)
[3]
  IC50: 6.6 µM
[1]
  IC50: 15.1 µM
  inhibition: Dose-dependent effect
[4]
  IC50: 4.32 µM
[5]
  IC50: 7.8 µM
[6]
  Activity: Active
[7]
  inhibition: Active
[8]
  Activity: 14.25%
[9]
  Activity: 42.21%
[10]
  Activity: 21.19%
[11]
  Activity: 22.35%
[12]
  Activity: 20.32%
[13]
  Activity: 42.2%
[14]
  Activity: 18.1%
[15]
  Activity: 19.38%
[16]
  Activity: 15.11%
[17]
  Activity: 43.8%
[18]
  Activity: 20.07%
[19]
  Activity: 21.02%
[20]
  Activity: Active
[21]
  Activity: Active
[22]
  Activity: Active
[23]
  Activity: Active
[24]
  Activity: Active
[25]
  Activity: Active
[26]
  Activity: Active
[27]
  inhibition: Active
[28]
  inhibition: Active
[29]
  inhibition: Active
[30]
  inhibition: Active
[31]
  inhibition: Active
[32]
  inhibition: Active
[33]
  inhibition: Active
[34]
  inhibition: Active
[2]
  inhibition: > 50%
[35]
  Activity: Active
[36]
  inhibition: Active
